Measured values reported in ChEMBL document CHEMBL4422663, “Suppression of Tumor Growth and Metastases by Targeted Intervention in Urokinase Activity with Cyclic Peptides” (J Med Chem, 2019).
Active and inactive are the calls of the source. No cut-off for these calls is given here. Positions of bridges follow the written chain, without caps; N, C: chain ends. Residues, ends and D or L forms follow the SMILES beside them.

Assays:
[1] = molecular target: T1, Urokinase-type plasminogen activator (Mus musculus, UniProt P06869); assay: Inhibition of mouse uPA serine protease domain preincubated for 15 mins followed by chromogenic substrate addition
Plasma kallikrein = Plasma kallikrein (Homo sapiens, UniProt P03952); assay: Inhibition of human plasma kallikrein preincubated for 15 mins followed by chromogenic substrate addition
[2] = molecular target: Tissue-type plasminogen activator (Homo sapiens, UniProt P00750); assay: Inhibition of human tissue-type plasminogen activator preincubated for 15 mins followed by chromogenic substrate addition
[3] = molecular target: Tissue-type plasminogen activator (Mus musculus, UniProt P11214); assay: Inhibition of mouse tissue-type plasminogen activator preincubated for 15 mins followed by chromogenic substrate addition
Plasminogen = Plasminogen (Homo sapiens, UniProt P00747); assay: Inhibition of human plasmin preincubated for 15 mins followed by chromogenic substrate addition
Prothrombin [4] = molecular target: Prothrombin (Homo sapiens, UniProt P00734); assay: Inhibition of human thrombin preincubated for 15 mins followed by chromogenic substrate addition
Prothrombin [5] = molecular target: Prothrombin (Mus musculus, UniProt P19221); assay: Inhibition of mouse thrombin preincubated for 15 mins followed by chromogenic substrate addition
Coagulation factor XI = Coagulation factor XI (Homo sapiens, UniProt P03951); assay: Inhibition of human factor 11a preincubated for 15 mins followed by chromogenic substrate addition
[6] = molecular target: T2, Suppressor of tumorigenicity 14 protein (Homo sapiens, UniProt Q9Y5Y6); assay: Inhibition of human matriptase preincubated for 15 mins followed by chromogenic substrate addition
T2 sequence (Q9Y5Y6 whole entry): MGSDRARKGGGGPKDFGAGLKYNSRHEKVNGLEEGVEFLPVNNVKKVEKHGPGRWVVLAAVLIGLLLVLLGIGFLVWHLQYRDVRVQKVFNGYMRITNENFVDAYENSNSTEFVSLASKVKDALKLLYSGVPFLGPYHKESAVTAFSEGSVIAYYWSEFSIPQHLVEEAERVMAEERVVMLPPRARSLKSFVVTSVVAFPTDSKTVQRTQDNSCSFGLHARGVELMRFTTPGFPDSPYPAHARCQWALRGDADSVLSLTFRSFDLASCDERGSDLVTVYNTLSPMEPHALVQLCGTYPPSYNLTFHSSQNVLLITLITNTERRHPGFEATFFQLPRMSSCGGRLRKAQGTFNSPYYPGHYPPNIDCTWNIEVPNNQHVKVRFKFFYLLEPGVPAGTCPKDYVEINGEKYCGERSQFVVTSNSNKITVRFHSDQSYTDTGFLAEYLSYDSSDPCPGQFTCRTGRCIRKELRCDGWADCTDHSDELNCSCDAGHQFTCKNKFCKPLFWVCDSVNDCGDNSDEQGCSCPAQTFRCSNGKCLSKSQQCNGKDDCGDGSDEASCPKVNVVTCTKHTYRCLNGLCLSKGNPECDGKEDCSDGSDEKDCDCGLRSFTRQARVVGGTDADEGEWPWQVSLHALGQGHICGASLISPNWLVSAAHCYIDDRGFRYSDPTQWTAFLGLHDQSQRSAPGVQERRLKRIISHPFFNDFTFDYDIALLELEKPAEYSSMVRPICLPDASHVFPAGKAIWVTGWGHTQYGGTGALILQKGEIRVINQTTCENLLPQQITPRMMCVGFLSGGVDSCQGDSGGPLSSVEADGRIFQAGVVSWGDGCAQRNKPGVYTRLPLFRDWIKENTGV

[7] = molecular target: Vitamin K-dependent protein C (Homo sapiens, UniProt P04070); assay: Inhibition of human activated protein C preincubated for 15 mins followed by chromogenic substrate addition
[8] = molecular target: T1, Urokinase-type plasminogen activator; assay: Inhibition of uPA in presence of 75% mouse […] measured immediately
Procedure, shortened: (§1)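 Peptide was preincubated in 75% murine plasma for 0–24 h (sampled at 0, 2, 8 and 24 h). Residual uPA-inhibitory activity was then measured and expressed as IC50.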

[9] = molecular target: T1, Urokinase-type plasminogen activator; assay: Inhibition of uPA in presence of 75% mouse […] measured at 2 hrs; procedure, shortened: as §1
[10] = molecular target: T1, Urokinase-type plasminogen activator; assay: Inhibition of uPA in presence of 75% mouse […] measured at 8 hrs; procedure, shortened: as §1
[11] = Stability in 75% mouse plasma assessed as protease-mediated compound degradation measured within 8 hrs; format: ADME, cell-free; procedure, shortened: as §1
CT26 [12] = assay: Antimetastatic activity against GFP-fused mouse CT26 cells allografted in Balb/c mouse assessed as reduction genomic DNA of metastatic cells at 11.3 mg/kg, ip administered daily for 15 days by qPCR analysis; format: functional; settings: 360 h
Procedure, shortened: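 Male Balb/c mice (~20 g, 6/group) given 10^6 GFP-CT-26 cells i.v. in 200 µl mixed with peptide or saline, then daily i.p. peptide Day 1–15; sacrificed Day 16. Lung total DNA isolated after homogenization; 200 ng per SYBR Green qPCR, quantified against standard curve of CT-26 DNA spiked into normal lung DNA (0.135%-100%).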

CT26 [13] = assay: Antimetastatic activity against GFP-fused mouse CT26 cells allografted in Balb/c mouse assessed as reduction in relative fluorescence at 1.13 mg/kg, ip administered daily for 15 days by fluorescence-based assay; format: functional, organism-based
Procedure, shortened: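 After iv GFP-CT-26 implantation (10^6 cells) in male Balb/c and daily ip dosing Days 1–15, lungs were removed on Day 16. Whole-lung GFP was imaged with 488 nm excitation (em 520) and quantified over a 20×20 mm2 area per lung. Non-implanted lungs served as background.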

CT26 [14] = assay: Antimetastatic activity against GFP-fused mouse CT26 cells allografted in Balb/c mouse assessed as reduction in relative fluorescence at 11.3 mg/kg, ip administered daily for 15 days by fluorescence-based assay; format: functional; settings: 360 h
Procedure, shortened: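 Lung metastasis model: male Balb/c mice (~20 g, 6/group) given 10^6 GFP-CT-26 cells i.v. with peptide or saline, daily i.p. dosing Day 1–15, sacrificed Day 16. Resected lungs imaged for GFP with 488 nm excitation, emission 520; signal collected over 20×20 mm2 per lung; non-implanted normal group used for background subtraction.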

CT26 [15] = assay: Antimetastatic activity against GFP-fused mouse CT26 cells allografted in Balb/c mouse assessed as reduction in tumor nodule numbers at 1.13 mg/kg, ip administered daily for 15 days by fluorescence-based assay; format: functional, organism-based
Procedure, shortened: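 Male Balb/c mice received 10^6 GFP-CT-26 cells iv and daily ip dosing on Days 1–15. On Day 16, pleural-surface tumor nodules per lung were counted after soaking in formaldehyde.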

CT26 [16] = assay: Antimetastatic activity against GFP-fused mouse CT26 cells allografted in Balb/c mouse assessed as reduction in tumor nodule numbers at 11.3 mg/kg, ip administered daily for 15 days by fluorescence-based assay; format: functional; settings: 360 h
Procedure, shortened: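 Lung metastasis model: male Balb/c mice (~20 g, 6/group) given 10^6 GFP-CT-26 cells i.v. with peptide or saline, daily i.p. dosing Day 1–15, sacrificed Day 16. Surface tumor nodules on pleural surfaces counted per lung after soaking in formaldehyde.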

[17] = Drug level in blood of GFP-fused mouse CT26 cells allografted in Balb/c mouse at 11.3 mg/kg, ip administered daily for 15 days; format: ADME, organism-based; settings: read-out: Drug uptake

T1 sequence (P06869 21-178 limits assumed): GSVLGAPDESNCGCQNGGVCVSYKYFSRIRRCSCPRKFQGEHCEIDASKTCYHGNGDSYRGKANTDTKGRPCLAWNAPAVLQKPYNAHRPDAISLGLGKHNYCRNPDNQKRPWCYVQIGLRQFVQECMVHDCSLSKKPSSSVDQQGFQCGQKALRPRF
T1 sequence (P06869 180-433 limits assumed): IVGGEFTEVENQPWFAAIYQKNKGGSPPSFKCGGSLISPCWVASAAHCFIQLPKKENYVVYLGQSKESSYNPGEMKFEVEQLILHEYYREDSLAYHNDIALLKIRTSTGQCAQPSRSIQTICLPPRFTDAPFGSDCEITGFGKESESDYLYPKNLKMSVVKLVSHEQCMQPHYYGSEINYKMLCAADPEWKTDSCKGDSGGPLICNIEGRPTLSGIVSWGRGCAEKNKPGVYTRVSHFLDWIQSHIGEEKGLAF
Sequence of Tissue-type plasminogen activator (Homo sapiens, UniProt P00750) (P00750 whole entry): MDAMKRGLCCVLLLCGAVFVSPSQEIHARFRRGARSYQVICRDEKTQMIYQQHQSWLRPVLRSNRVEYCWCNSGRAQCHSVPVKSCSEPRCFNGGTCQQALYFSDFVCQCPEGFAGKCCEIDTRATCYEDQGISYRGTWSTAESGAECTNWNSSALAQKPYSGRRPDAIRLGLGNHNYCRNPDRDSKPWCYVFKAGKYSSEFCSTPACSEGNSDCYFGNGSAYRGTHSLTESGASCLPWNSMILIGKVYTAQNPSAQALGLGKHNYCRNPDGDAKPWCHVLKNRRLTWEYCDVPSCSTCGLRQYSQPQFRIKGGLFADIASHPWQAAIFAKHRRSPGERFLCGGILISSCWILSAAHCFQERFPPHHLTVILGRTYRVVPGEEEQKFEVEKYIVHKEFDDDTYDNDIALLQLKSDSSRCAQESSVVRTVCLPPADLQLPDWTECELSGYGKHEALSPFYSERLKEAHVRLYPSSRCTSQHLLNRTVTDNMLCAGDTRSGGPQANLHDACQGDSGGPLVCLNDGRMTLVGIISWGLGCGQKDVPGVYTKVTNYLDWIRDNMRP
Sequence of Vitamin K-dependent protein C (P04070 43-197 limits assumed): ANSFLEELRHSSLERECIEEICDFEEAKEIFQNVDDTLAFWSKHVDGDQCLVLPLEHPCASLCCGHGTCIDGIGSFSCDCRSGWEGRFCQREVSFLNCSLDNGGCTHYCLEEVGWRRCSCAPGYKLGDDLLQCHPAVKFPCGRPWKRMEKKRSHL
Sequence of Vitamin K-dependent protein C (P04070 212-461 limits assumed): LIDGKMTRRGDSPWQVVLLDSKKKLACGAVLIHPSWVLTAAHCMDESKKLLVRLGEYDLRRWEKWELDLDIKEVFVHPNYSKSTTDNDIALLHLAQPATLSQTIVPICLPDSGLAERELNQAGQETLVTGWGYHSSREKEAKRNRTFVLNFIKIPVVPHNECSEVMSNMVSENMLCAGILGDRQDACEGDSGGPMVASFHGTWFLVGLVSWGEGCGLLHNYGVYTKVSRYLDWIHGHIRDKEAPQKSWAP
Sequence of Plasma kallikrein (P03952 20-390 limits assumed): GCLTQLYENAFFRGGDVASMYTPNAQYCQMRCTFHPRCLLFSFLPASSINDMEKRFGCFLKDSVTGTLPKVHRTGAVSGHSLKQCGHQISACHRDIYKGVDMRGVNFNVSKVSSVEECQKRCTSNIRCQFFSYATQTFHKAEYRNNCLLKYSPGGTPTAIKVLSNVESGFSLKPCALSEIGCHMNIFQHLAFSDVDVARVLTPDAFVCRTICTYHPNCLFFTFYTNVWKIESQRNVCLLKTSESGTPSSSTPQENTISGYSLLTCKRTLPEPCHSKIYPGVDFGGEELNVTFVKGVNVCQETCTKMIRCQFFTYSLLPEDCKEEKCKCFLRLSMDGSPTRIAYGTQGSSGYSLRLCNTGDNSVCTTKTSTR
Sequence of Plasma kallikrein (P03952 391-638 limits assumed): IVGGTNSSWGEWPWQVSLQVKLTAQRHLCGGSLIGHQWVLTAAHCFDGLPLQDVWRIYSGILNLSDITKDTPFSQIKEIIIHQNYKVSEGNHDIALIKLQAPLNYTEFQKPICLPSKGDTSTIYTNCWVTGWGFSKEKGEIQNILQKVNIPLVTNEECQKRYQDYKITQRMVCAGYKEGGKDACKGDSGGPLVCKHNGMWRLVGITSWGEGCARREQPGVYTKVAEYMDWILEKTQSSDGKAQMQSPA
Sequence of Tissue-type plasminogen activator (Mus musculus, UniProt P11214) (P11214 whole entry): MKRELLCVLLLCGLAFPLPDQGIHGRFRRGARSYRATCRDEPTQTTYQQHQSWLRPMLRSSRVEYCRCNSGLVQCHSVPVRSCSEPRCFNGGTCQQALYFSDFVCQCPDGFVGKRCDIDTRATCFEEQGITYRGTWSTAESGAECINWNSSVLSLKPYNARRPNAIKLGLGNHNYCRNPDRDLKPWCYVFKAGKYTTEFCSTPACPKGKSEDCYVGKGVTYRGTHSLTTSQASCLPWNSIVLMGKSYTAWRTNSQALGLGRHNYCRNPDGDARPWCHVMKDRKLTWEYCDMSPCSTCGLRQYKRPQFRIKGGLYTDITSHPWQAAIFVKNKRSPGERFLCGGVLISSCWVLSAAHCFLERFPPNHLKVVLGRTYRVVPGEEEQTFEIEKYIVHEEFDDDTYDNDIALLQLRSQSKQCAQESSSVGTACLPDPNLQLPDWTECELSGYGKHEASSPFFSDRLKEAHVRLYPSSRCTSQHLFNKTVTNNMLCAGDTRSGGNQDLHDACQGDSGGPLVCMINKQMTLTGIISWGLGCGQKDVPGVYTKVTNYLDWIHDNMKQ
Sequence of Coagulation factor XI (P03951 19-387 limits assumed): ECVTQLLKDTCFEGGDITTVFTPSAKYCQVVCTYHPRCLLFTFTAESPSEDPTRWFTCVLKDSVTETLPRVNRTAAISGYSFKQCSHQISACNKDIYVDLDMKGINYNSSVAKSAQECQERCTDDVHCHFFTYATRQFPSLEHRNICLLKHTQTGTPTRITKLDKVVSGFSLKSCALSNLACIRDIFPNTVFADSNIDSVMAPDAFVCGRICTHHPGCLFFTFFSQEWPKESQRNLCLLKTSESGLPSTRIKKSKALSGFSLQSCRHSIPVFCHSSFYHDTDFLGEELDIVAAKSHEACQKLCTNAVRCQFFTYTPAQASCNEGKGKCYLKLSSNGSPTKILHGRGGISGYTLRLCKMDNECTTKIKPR
Sequence of Coagulation factor XI (P03951 388-625 limits assumed): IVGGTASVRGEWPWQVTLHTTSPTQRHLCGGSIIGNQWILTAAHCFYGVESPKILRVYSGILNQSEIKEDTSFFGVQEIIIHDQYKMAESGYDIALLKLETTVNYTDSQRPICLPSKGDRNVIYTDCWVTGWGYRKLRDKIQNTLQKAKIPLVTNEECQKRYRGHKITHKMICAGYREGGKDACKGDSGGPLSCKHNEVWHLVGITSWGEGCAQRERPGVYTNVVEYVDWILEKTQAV
Sequence of Plasminogen (P00747 97-580 limits assumed): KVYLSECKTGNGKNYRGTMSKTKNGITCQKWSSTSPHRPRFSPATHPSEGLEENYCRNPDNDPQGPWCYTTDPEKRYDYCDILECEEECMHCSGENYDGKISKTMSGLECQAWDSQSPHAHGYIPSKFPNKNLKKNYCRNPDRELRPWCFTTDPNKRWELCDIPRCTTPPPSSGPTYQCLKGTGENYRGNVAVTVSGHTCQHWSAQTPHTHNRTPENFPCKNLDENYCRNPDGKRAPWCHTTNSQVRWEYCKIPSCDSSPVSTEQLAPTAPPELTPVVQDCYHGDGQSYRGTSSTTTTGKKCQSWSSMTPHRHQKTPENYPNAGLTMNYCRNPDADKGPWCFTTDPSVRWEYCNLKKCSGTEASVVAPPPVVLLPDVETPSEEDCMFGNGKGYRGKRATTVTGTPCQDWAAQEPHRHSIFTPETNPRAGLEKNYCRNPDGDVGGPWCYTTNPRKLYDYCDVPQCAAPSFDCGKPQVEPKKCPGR
Sequence of Plasminogen (P00747 581-810 limits assumed): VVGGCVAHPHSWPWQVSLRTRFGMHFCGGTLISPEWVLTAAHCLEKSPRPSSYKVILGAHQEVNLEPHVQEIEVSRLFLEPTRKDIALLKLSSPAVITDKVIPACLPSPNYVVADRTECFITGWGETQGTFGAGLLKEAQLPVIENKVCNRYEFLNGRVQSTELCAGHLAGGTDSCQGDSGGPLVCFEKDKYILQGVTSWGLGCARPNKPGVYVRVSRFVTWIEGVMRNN

Which results are given for `CC[C@H](C)[C@@H]1NC(=O)[C@H](Cc2ccc(O)cc2)NC(=O)[C@H](CCCNC(=N)N)NC(=O)[C@H](CO)NC(=O)[C@H](Cc2ccc(O)cc2)NC(=O)[C@H](C)NC(=O)[C@@H]2CCCN2C(=O)[C@@H](N)CSSC[C@@H](C(=O)O)NC(=O)CNC1=O` (H-CPAYSRYIGC-OH; disulfide 1-10)?
Ki [1]: 0.0153 µM; Ki (Plasma kallikrein): > 25 µM; Ki [2]: > 25 µM; Ki [3]: > 25 µM; Ki (Plasminogen): > 25 µM; Ki (Prothrombin [4]): > 25 µM; Ki (Prothrombin [5]): > 25 µM; Ki (Coagulation factor XI): > 25 µM; Ki [6]: > 25 µM; Ki [7]: > 25 µM; IC50 [8]: 0.0101 µM; IC50 [9]: 0.0119 µM; IC50 [10]: 0.0113 µM; Stability [11]: Stable; inhibition in vivo at 11.3 mg/kg (CT26 [12]): 49.8%; Activity (CT26 [13]): inactive; inhibition in vivo at 11.3 mg/kg (CT26 [14]): 50%; Activity (CT26 [15]): inactive; inhibition in vivo at 11.3 mg/kg (CT26 [16]): 46.5%; concentration at 360 h [17]: 100 µM
